In ChEMBL document CHEMBL1275442, “Pharmacokinetics and tissue distribution of anidulafungin in rats” (Antimicrob Agents Chemother, 2008):

Key:
Blood [1] = assay: Half life in F344 rat blood assessed as total compound-derived radioactivity at 5 mg/kg, iv administered as single bolus dose […]; format: ADME, organism-based; design: dose 5 mg/kg, route intravenous; conditions: in vivo
Summary of the method: (§1)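 Male F344 rats, 10 to 11 weeks old and 223.6 to 243.8 g, got one iv dose of [14C]anidulafungin at 5 mg/kg over about 5 min. Blood, CSF, kidney, liver, lung, quadriceps, spleen and skin were sampled predose and at 0.083 to 72 h, 3 rats per time. Total radioactivity (parent plus metabolites) was measured by liquid scintillation counting. Parameters were noncompartmental, from a composite mean profile.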

Zone of skin [2] = assay: AUC (0 to 24 hrs) in F344 rat skin assessed as total compound-derived radioactivity per gram of tissue at 5 mg/kg, iv administered as single bolus dose […]; format: ADME, organism-based; design: time < 24 hr, dose 5 mg/kg, route intravenous; conditions: in vivo
Summary of the method: (§2)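 Same F344 study: single 5 mg/kg IV [¹⁴C]anidulafungin given over about 5 min. Total drug-derived radioactivity (parent plus metabolites) counted by liquid scintillation, in […]. Noncompartmental analysis of the composite mean profile.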

Zone of skin [3] = assay: Drug level in Long Evans rat skin assessed as radioactivity per gram of tissue at 5 mg/kg, iv administered as single bolus dose measured 0.5 hrs postdose by autoradiography; format: ADME, organism-based; design: dose 5 mg/kg, route intravenous; conditions: in vivo
Summary of the method: (§3)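 Male pigmented Long Evans (HsdBlu:LE) rats, 7.5 weeks old and 202 to 217 g, got a single iv dose of [14C]anidulafungin at 5 mg/kg. One rat per time point (0.5, 6, 12, 24, 72, 168 h) was euthanised by isoflurane and cardiac-puncture exsanguination. Sagittal whole-body sections were quantified by phosphorimaging. Samples were thickness-corrected, and concentrations (μg eq/g) were interpolated from least-squares standard curves.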

Kidney [4] = assay: Drug level in Long Evans rat kidney assessed as high disposition of radioactivity per gram of tissue at 5 mg/kg, iv administered as single bolus dose measured 6 hrs postdose by autoradiography; format: ADME, organism-based; design: dose 5 mg/kg, route intravenous; conditions: in vivo
Summary of the method: (§4)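 Male pigmented Long Evans (HsdBlu:LE) rats, 7.5 weeks old, 202 to 217 g, single iv [¹⁴C]anidulafungin; one rat per sampling time. Euthanized by isoflurane and cardiac-puncture exsanguination. Sagittal whole-body sections quantified by phosphorimaging autoradiography, single samples corrected for section thickness across multiple sections per tissue. Concentrations (μg eq/g drug-derived radioactivity) interpolated from least-squares standard curves per scan.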

[5] = Cmax in F344 rat plasma at 5 mg/kg, iv administered as single bolus dose after 5 min by HPLC method; format: ADME, organism-based; design: dose 5 mg/kg, route intravenous
Summary of the method: (§5)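 Male F344 rats, 10–11 weeks, 223.6–243.8 g, given one IV dose of [¹⁴C]anidulafungin, 5 mg/kg, over about 5 min. Tissues and blood sampled at 0.083–72 h (n = 3 rats per time). Parent drug measured by HPLC; LLOQ/ULOQ were 20/5,120 ng/ml for plasma and 220/56,320 ng/g for tissue. Noncompartmental parameters taken from the composite mean profile.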

[6] = Tmax in F344 rat muscle at 5 mg/kg, iv administered as single bolus dose by HPLC method; format: ADME, organism-based, Muscle tissue; design: dose 5 mg/kg, route intravenous
Summary of the method: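 F344 males, 10 to 11 weeks old and 223.6 to 243.8 g, got a single 5 mg/kg iv dose of [14C]anidulafungin over about 5 min. Plasma and tissues were collected predose and at 0.083 to 72 h, n = 3 per time point. Parent drug was quantified by HPLC-UV, with LLOQ/ULOQ of 20/5,120 ng/ml in plasma and 220/56,320 ng/g in tissue. Noncompartmental parameters came from a composite mean concentration-time profile.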

Kidney [7] = assay: Drug level in Long Evans rat kidney assessed as low disposition of radioactivity per gram of tissue at 5 mg/kg, iv administered as single bolus dose measured 168 hrs postdose by autoradiography; format: ADME, organism-based; design: dose 5 mg/kg, route intravenous; conditions: in vivo; summary of the method: as §4
Blood [8] = assay: AUC (0 to infinity) in F344 rat blood assessed as total compound-derived radioactivity per gram of tissue at 5 mg/kg, iv administered as single bolus dose […]; format: ADME, organism-based; design: dose 5 mg/kg, route intravenous, time infinity; conditions: in vivo; summary of the method: as §2
Spleen [9] = assay: Drug level in Long Evans rat spleen assessed as radioactivity per gram of tissue at 5 mg/kg, iv administered as single bolus dose measured 24 hrs postdose by autoradiography; format: ADME, organism-based; design: dose 5 mg/kg, route intravenous; conditions: in vivo; summary of the method: as §3
Kidney [10] = assay: Drug level in Long Evans rat kidney assessed as low disposition of radioactivity per gram of tissue at 5 mg/kg, iv administered as single bolus dose measured 24 hrs postdose by autoradiography; format: ADME, organism-based; design: dose 5 mg/kg, route intravenous; conditions: in vivo; summary of the method: as §4
Zone of skin [11] = assay: Tmax in F344 rat skin assessed as total compound-derived radioactivity at 5 mg/kg, iv administered as single bolus dose […]; format: ADME, organism-based; design: dose 5 mg/kg, route intravenous; conditions: in vivo; summary of the method: as §1
Muscle tissue = assay: Drug level in Long Evans rat muscle assessed as radioactivity per gram of tissue at 5 mg/kg, iv administered as single bolus dose measured 24 hrs postdose by autoradiography; format: ADME, organism-based; design: dose 5 mg/kg, route intravenous; conditions: in vivo; summary of the method: as §3
Kidney [12] = assay: Drug level in Long Evans rat kidney assessed as low disposition of radioactivity per gram of tissue at 5 mg/kg, iv administered as single bolus dose measured 6 hrs postdose by autoradiography; format: ADME, organism-based; design: dose 5 mg/kg, route intravenous; conditions: in vivo; summary of the method: as §4
Lung = assay: AUC (0 to infinity) in F344 rat lung at 5 mg/kg, iv administered as single bolus dose; format: ADME, organism-based; design: time infinity, dose 5 mg/kg, route intravenous; conditions: in vivo; summary of the method: as §5
Zone of skin [13] = assay: Drug level in Long Evans rat skin assessed as radioactivity per gram of tissue at 5 mg/kg, iv administered as single bolus dose measured 6 hrs postdose by autoradiography; format: ADME, organism-based; design: dose 5 mg/kg, route intravenous; conditions: in vivo; summary of the method: as §3
Spleen [14] = assay: AUC (0 to 24 hrs) in F344 rat spleen assessed as total compound-derived radioactivity per gram of tissue at 5 mg/kg, iv administered as single bolus dose […]; format: ADME, organism-based; design: time < 24 hr, dose 5 mg/kg, route intravenous; conditions: in vivo; summary of the method: as §2
Liver [15] = assay: Drug level in Long Evans rat liver assessed as high disposition of radioactivity per gram of tissue at 5 mg/kg, iv administered as single bolus dose measured 24 hrs postdose by autoradiography; format: ADME, organism-based; design: dose 5 mg/kg, route intravenous; conditions: in vivo; summary of the method: as §4
Kidney [16] = assay: Cmax in F344 rat kidney assessed as total compound-derived radioactivity per gram of tissue at 5 mg/kg, iv administered as single bolus dose after 30 mins by HPLC method; format: ADME, organism-based; design: dose 5 mg/kg, route intravenous; conditions: in vivo, 0.5 h; summary of the method: as §2
Zone of skin [17] = assay: Drug level in Long Evans rat skin assessed as radioactivity per gram of tissue at 5 mg/kg, iv administered as single bolus dose measured 12 hrs postdose by autoradiography; format: ADME, organism-based; design: dose 5 mg/kg, route intravenous; conditions: in vivo; summary of the method: as §3
Plasma [18] = assay: AUC (0 to 24 hrs) in F344 rat plasma assessed as total compound-derived radioactivity per gram of tissue at 5 mg/kg, iv administered as single bolus dose […]; format: ADME, organism-based; design: time < 24 hr, dose 5 mg/kg, route intravenous; conditions: in vivo; summary of the method: as §2
Kidney [19] = assay: Half life in F344 rat kidney assessed as total compound-derived radioactivity at 5 mg/kg, iv administered as single bolus dose […]; format: ADME, organism-based; design: dose 5 mg/kg, route intravenous; conditions: in vivo; summary of the method: as §1
Kidney [20] = assay: AUC (0 to 24 hrs) in F344 rat kidney at 5 mg/kg, iv administered as single bolus dose; format: ADME, organism-based; design: time < 24 hr, dose 5 mg/kg, route intravenous; conditions: in vivo; summary of the method: as §5
Liver [21] = assay: Half life in F344 rat liver assessed as total compound-derived radioactivity at 5 mg/kg, iv administered as single bolus dose […]; format: ADME, organism-based; design: dose 5 mg/kg, route intravenous; conditions: in vivo; summary of the method: as §1
Plasma [22] = assay: Tmax in F344 rat plasma assessed as total compound-derived radioactivity at 5 mg/kg, iv administered as single bolus dose […]; format: ADME, organism-based; design: dose 5 mg/kg, route intravenous; conditions: in vivo; summary of the method: as §1
Cerebrospinal fluid = assay: AUC (0 to infinity) in F344 rat cerebrospinal fluid assessed as total compound-derived radioactivity per gram of tissue at 5 mg/kg, iv administered as single bolus dose […]; format: ADME, organism-based; design: time infinity, dose 5 mg/kg, route intravenous; conditions: in vivo; summary of the method: as §2
Cerebrum = assay: Drug level in Long Evans rat cerebrum assessed as radioactivity per gram of tissue at 5 mg/kg, iv administered as single bolus dose measured 168 hrs postdose by autoradiography; format: ADME, organism-based; design: dose 5 mg/kg, route intravenous; conditions: in vivo; summary of the method: as §4

## CCCCCOc1ccc(-c2ccc(-c3ccc([14C](=O)N[C@H]4C[C@@H](O)[C@@H](O)NC(=O)[C@@H]5[C@@H](O)[C@@H](C)CN5C(=O)[C@H]([C@@H](C)O)NC(=O)[C@H]([C@H](O)[C@@H](O)c5ccc(O)cc5)NC(=O)[C@@H]5C[C@@H](O)CN5C(=O)[C@H]([C@@H](C)O)NC4=O)cc3)cc2)cc1 [14C-ANIDULAFUNGIN]
Blood [1]
  t1/2: 28.5 h
Zone of skin [2]
  AUC: 190.73 ugequiv.hr/g
Zone of skin [3]
  Drug uptake: 5.42 ugequiv
Kidney [4]
  Drug uptake: 20.66 ugequiv
[5]
  Cmax: 5250 ng/mL
[6]
  Tmax: 0.5 h
Kidney [7]
  Drug uptake: 0.7 ugequiv
Blood [8]
  AUC: 243.62 ugequiv.hr/g
Spleen [9]
  Drug uptake: 10.25 ugequiv
Kidney [10]
  Drug uptake: 4.41 ugequiv
Zone of skin [11]
  Tmax: 1 h
Muscle tissue
  Drug uptake: 1.17 ugequiv
Kidney [12]
  Drug uptake: 8.45 ugequiv
Lung
  AUC: 638.21 µg·h/g
Zone of skin [13]
  Drug uptake: 5.39 ugequiv
Spleen [14]
  AUC: 822.61 ugequiv.hr/g
Liver [15]
  Drug uptake: 29.63 ugequiv
Kidney [16]
  Cmax: 19.63 ugequiv/g
Zone of skin [17]
  Drug uptake: 5.34 ugequiv
Plasma [18]
  AUC: 131.77 ugequiv.hr/g
Kidney [19]
  t1/2: 48.5 h
Kidney [20]
  AUC: 517.32 µg·h/g
Liver [21]
  t1/2: 69.2 h
Plasma [22]
  Tmax: 4.98 min
Cerebrospinal fluid
  AUC: 0.95 ugequiv.hr/g
Cerebrum
  Drug uptake: 0.6 ugequiv
